According to ChEMBL document CHEMBL1133857, “Beta 3 agonists. Part 1: evolution from inception to BMS-194449” (Bioorg Med Chem Lett, 2001):

Assays:
[1] = target: T1, Beta-3 adrenergic receptor (Homo sapiens, UniProt P13945); test: Human beta-3 adrenergic receptor agonist activity by measurement of cAMP accumulation levels in CHO membranes expressing human beta-3 receptor.; format: functional, cell membranes
Procedure, shortened: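 β3 intrinsic activity (% activation) measured in membranes from CHO cells transfected with human β3 adrenergic receptor.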
Target sequence in this assay (P13945 whole entry, looked up): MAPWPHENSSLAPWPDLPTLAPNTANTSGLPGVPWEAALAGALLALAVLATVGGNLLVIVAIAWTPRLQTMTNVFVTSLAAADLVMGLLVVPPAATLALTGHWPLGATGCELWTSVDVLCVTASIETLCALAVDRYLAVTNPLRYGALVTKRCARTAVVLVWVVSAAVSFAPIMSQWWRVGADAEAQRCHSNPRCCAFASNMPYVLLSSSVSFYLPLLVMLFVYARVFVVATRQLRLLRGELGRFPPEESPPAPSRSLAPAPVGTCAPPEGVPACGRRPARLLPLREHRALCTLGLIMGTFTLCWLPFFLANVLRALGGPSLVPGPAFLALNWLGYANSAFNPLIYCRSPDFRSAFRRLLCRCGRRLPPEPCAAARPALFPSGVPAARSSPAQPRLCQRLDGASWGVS

[2] = target: Adrenergic receptor beta; ADRB1 & ADRB3 (Homo sapiens) (UniProt P08588+P13945); test: Selectivity measured as the ratio of Ki of Beta-1 Adrenergic receptor to the Ki of Beta-3 Adrenergic receptor; format: protein assay
Chain of Adrenergic receptor beta; ADRB1 & ADRB3 (Homo sapiens) (P08588 whole entry, looked up): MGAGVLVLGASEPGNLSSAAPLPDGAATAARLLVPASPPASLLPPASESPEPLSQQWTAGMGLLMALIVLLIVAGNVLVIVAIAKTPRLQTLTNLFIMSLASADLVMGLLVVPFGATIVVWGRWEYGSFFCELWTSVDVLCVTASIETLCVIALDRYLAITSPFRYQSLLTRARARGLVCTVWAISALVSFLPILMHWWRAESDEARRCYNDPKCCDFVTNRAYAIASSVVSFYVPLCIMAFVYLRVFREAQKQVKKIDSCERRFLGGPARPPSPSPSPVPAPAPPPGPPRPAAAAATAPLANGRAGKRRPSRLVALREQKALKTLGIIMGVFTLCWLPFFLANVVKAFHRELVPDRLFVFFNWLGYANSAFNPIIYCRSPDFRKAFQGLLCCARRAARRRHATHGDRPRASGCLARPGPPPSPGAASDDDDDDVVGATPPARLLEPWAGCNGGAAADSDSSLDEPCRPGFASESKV
Chain of Adrenergic receptor beta; ADRB1 & ADRB3 (Homo sapiens) (P13945 whole entry, looked up): as the sequence (P13945 whole entry, looked up) above
Procedure, shortened: (§1)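 Ki at human β1, β2 and β3 adrenergic receptors measured by binding to membranes prepared from CHO cells transfected with each human receptor. Selectivity is expressed as the ratio of β1 or β2 Ki to β3 Ki.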

[3] = target: Beta-2 adrenergic receptor and beta-3 adrenergic receptor (Homo sapiens) (UniProt P07550+P13945); test: Selectivity as the ratio of Ki of beta-2 adrenergic receptor to the Ki of beta-3 adrenergic receptor.; format: protein assay; procedure, shortened: as §1
[4] = target: T1, Beta-3 adrenergic receptor; test: Binding affinity against CHO cells transfected with human beta-3 adrenergic receptor in the presence of [125I]iodocyanopindolol; format: cell-based; procedure, shortened: as §1
Target sequence in this assay (P13945 whole entry): as the sequence (P13945 whole entry, looked up) above

[5] = Response of African green monkeys to iv injection measured as beta-2 margin before decrease of serum K; format: functional, Cercopithecidae
Procedure, shortened: (§2)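 Agonist given iv to ketamine-anesthetized African green monkeys. A β1 event is the onset of tachycardia, and a β2 event is a decrease in serum K+. Margin = dose producing statistically significant onset of the β1 or β2 event ÷ ED50 for lipolysis.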

[6] = Response of African green monkeys to lipolysis upon iv injection of compound; format: functional; conditions: Cercopithecidae
Procedure, shortened: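 Agonist given iv to ketamine-anesthetized African green monkeys. Lipolysis is read as the rise in non-esterified fatty acids, and the ED50 is given in mg/kg. β3 mediation is checked by co-administration with propranolol 0.1 mg/kg.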

[7] = Response of African green monkeys to iv injection measured as beta-1 margin before onset of tachycardia; format: functional, Cercopithecidae; procedure, shortened: as §2
[8] = target: Beta-1 adrenergic receptor (Cavia porcellus) (UniProt B0FL73); test: (§3) Intrinsic activity as the acceleration in contraction of spontaneously beating guinea pig atria relative to that induced by isoproterenol; format: functional
Chain of Beta-1 adrenergic receptor (Cavia porcellus) (B0FL73 1-467): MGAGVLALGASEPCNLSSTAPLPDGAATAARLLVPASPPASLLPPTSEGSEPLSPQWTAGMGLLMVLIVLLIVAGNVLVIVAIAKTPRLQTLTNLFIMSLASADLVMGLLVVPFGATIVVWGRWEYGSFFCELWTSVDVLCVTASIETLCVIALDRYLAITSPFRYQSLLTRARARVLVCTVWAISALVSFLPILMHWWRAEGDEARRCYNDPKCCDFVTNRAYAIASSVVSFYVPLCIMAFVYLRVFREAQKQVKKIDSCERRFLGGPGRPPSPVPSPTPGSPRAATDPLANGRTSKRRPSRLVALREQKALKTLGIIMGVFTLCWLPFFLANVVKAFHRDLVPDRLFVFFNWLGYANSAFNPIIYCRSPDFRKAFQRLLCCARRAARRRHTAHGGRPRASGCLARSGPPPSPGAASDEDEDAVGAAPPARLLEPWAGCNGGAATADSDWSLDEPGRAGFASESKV

[9] = organism: Cavia porcellus; test: as §3; format: functional

| Structure (SMILES) | Intrinsic activity [1] [%] | Selectivity [2] | Selectivity [3] | Ki [4] [nM] | Ratio of dose [5] | ED50 [6] [mg/kg] | Ratio of dose [7] | Intrinsic activity [8] [%] | Intrinsic activity [9] [%] |
| --- | --- | --- | --- | --- | --- | --- | --- | --- | --- |
| C[C@H](Cc1ccc(OCC(=O)O)cc1)NC[C@H](O)c1cccc(Cl)c1 | 67 | – | – | – | – | – | – | – | – |
| CS(=O)(=O)Nc1cc(C(O)CNCc2ccccc2)ccc1O (stereo unspecified) | – | 2 | 0.25 | 12700 | – | – | – | – | – |
| CS(=O)(=O)Nc1cc(C(O)CN)ccc1O (stereo unspecified) | 93 | 0.6 | 0.1 | 17000 | – | – | – | – | – |
| CS(=O)(=O)Nc1cc(C(O)CNCCc2ccc(OCC(=O)O)cc2)ccc1O (stereo unspecified) | 77 | 2 | 0.06 | 49000 | – | – | – | – | – |
| COc1ccc([C@H](Cc2ccccc2)NC[C@H](O)c2ccc(O)c(NS(C)(=O)=O)c2)cc1OC | 93 | 63 | 6 | 320 | – | – | – | – | – |
| COc1ccc(CNCC(O)c2ccc(O)c(NS(C)(=O)=O)c2)cc1 (stereo unspecified) | 95 | 22 | 2 | 1550 | – | – | – | – | – |
| COc1ccc([C@@H](Cc2ccccc2)NC[C@H](O)c2ccc(O)c(NS(C)(=O)=O)c2)cc1OC | 112 | 63 | 6 | 11 | 3 | 0.03 | <3 | – | – |
| COc1ccc(CCNCC(O)c2ccc(O)c(NS(C)(=O)=O)c2)cc1OC (stereo unspecified) | 110 | 4 | 1 | 550 | – | – | – | – | – |
| CCC(C)(C)NCC(O)c1ccc(O)c(NS(C)(=O)=O)c1 (stereo unspecified) | 125 | 0.3 | 0.03 | 3700 | – | – | – | – | – |
| CS(=O)(=O)Nc1cc(C(O)CNC(Cc2ccccc2)C2CCCCC2)ccc1O (stereo unspecified) | 80 | 7 | 0.7 | 4300 | – | – | – | – | – |
| CCCCCC(Cc1ccccc1)NCC(O)c1ccc(O)c(NS(C)(=O)=O)c1 (stereo unspecified) | 77 | 8 | 0.5 | 320 | – | – | – | – | – |
| CCc1ccc(C(Cc2ccccc2)NCC(O)c2ccc(O)c(NS(C)(=O)=O)c2)cc1CC (stereo unspecified) | 91 | 6 | 0.5 | 520 | – | – | – | – | – |
| CC(=O)Nc1ccc(C(NC[C@H](O)c2ccc(O)c(NS(C)(=O)=O)c2)c2ccc(NC(C)=O)cc2)cc1 | 96 | 17 | 3 | 300 | – | – | – | 88 | – |
| COc1ccc(CCNCC(O)c2ccc(O)c(NS(C)(=O)=O)c2)cc1 (stereo unspecified) | 93 | 4 | 0.3 | 480 | – | – | – | – | – |
| Cc1ccc(C(Cc2ccccc2)NCC(O)c2ccc(O)c(NS(C)(=O)=O)c2)cc1C (stereo unspecified) | 79 | 43 | 3 | 133 | – | – | – | – | – |
| COc1ccc(C(C)(NC[C@H](O)c2ccc(O)c(NS(C)(=O)=O)c2)c2ccc(OC)cc2)cc1 | 79 | 3 | 8 | 20 | – | – | – | – | 79 |
| COCc1ccc(C(NC[C@H](O)c2ccc(O)c(NS(C)(=O)=O)c2)c2ccc(COC)cc2)cc1 | 78 | 46 | 13 | 980 | – | – | – | – | – |
| CS(=O)(=O)Nc1cc(C(O)CNC23CC4CC(CC(C4)C2)C3)ccc1O (stereo unspecified) | 110 | 15 | 0.04 | 11000 | – | – | – | – | – |
| COc1cccc(C(Cc2ccccc2)NCC(O)c2ccc(O)c(NS(C)(=O)=O)c2)c1 (stereo unspecified) | 99 | 16 | 2 | 230 | – | – | – | – | – |
| COC(=O)COc1ccc(CCNCC(O)c2ccc(O)c(NS(C)(=O)=O)c2)cc1 (stereo unspecified) | 79 | 0.7 | 0.01 | 3300 | – | – | – | – | – |

| Structure (SMILES) | Intrinsic activity [1] [%] | Selectivity [2] | Selectivity [3] | Ki [4] [nM] | Ratio of dose [5] | ED50 [6] [mg/kg] | Ratio of dose [7] | Intrinsic activity [8] [%] | Intrinsic activity [9] [%] |
| --- | --- | --- | --- | --- | --- | --- | --- | --- | --- |
| COc1ccc(C(Cc2ccccc2)NCC(O)c2ccc(O)c(NS(C)(=O)=O)c2)c(OC)c1 (stereo unspecified) | 102 | 37 | 3 | 70 | – | – | – | – | – |
| CS(=O)(=O)Nc1cc(C(O)CNC(CCCCC(=O)O)Cc2ccccc2)ccc1O (stereo unspecified) | 57 | 1 | 0.3 | 87000 | – | – | – | – | – |
| CN(C)C(=O)c1ccc(C(NC[C@H](O)c2ccc(O)c(NS(C)(=O)=O)c2)c2ccc(C(=O)N(C)C)cc2)cc1 | 43 | – | – | – | – | – | – | – | – |
| COc1ccc(C(Cc2ccccc2)NCC(O)c2ccc(O)c(NS(C)(=O)=O)c2)cc1 (stereo unspecified) | 99 | – | – | – | – | – | – | – | – |
| CS(=O)(=O)Nc1cc(C(O)CNC(Cc2ccccc2)Cc2ccccc2)ccc1O (stereo unspecified) | – | 6 | 0.3 | 1500 | – | – | – | – | – |
| COc1ccc(C(NC[C@H](O)c2ccc(O)c(NS(C)(=O)=O)c2)c2ccc(OC)cc2)cc1 | 100 | – | – | – | – | – | – | – | 85 |
| CS(=O)(=O)Nc1cc([C@@H](O)CNC(c2ccccc2)c2ccccc2)ccc1O | 44 | 5 | 5 | 5800 | – | – | – | – | – |
| CS(=O)(=O)Nc1cc(C(O)CNC(Cc2ccccc2)c2ccc(Cl)c(Cl)c2)ccc1O (stereo unspecified) | 97 | 9 | 1 | 414 | – | – | – | – | – |
| CC(NC[C@H](O)c1ccc(O)c(NS(C)(=O)=O)c1)(c1ccc(OC(F)F)cc1)c1ccc(OC(F)F)cc1 | 94 | 2 | 2 | 81 | – | – | – | – | – |
| CS(=O)(=O)Nc1cc(C(O)CNC(Cc2ccccc2)c2ccccc2)ccc1O (stereo unspecified) | – | 15 | 3 | – | – | – | – | – | – |
| COC(=O)CCCCC(Cc1ccccc1)NCC(O)c1ccc(O)c(NS(C)(=O)=O)c1 (stereo unspecified) | 89 | 26 | 5 | 570 | – | – | – | – | – |
| COc1ccc(C(NC[C@H](O)c2ccc(O)c(NS(C)(=O)=O)c2)(C(N)=O)c2ccc(OC)cc2)cc1 | 106 | 3 | 10 | 220 | – | – | – | – | – |
| CS(=O)(=O)Nc1cc(C(O)CNC(CCCCCO)Cc2ccccc2)ccc1O (stereo unspecified) | 72 | 10 | 0.5 | 480 | – | – | – | – | – |
| CC(C)NCC(O)c1ccc(O)c(NS(C)(=O)=O)c1 (stereo unspecified) [SOTERENOL] | 109 | 2 | 0.6 | 4100 | – | – | – | – | – |
| CS(=O)(=O)Nc1cc([C@@H](O)CNC(c2ccc(OC(F)F)cc2)c2ccc(OC(F)F)cc2)ccc1O | 77 | 8 | 7 | 160 | >60 | 0.08 | >6 | – | 24 |
| CS(=O)(=O)Nc1cc(C(O)CNCCc2ccccc2)ccc1O (stereo unspecified) | 91 | 2 | 0.07 | 1100 | – | – | – | – | – |
| CNC(=O)CCCCC(Cc1ccccc1)NCC(O)c1ccc(O)c(NS(C)(=O)=O)c1 (stereo unspecified) | 104 | 7 | 0.5 | 1600 | – | – | – | – | – |
| COc1ccc(C(Cc2ccccc2)NCC(O)c2ccc(O)c(NS(C)(=O)=O)c2)cc1OC (stereo unspecified) | 105 | 69 | 8 | 33 | – | – | – | – | – |
| CS(=O)(=O)Nc1cc([C@@H](O)CNC(c2ccc(F)cc2)c2ccc(F)cc2)ccc1O | 70 | 3 | 2 | 2800 | – | – | – | – | 48 |
